Assay results taken from ChEMBL document CHEMBL4130437, “Bioassay-Guided Isolation of Antibacterial Metabolites from Emericella sp. TJ29” (J Nat Prod, 2017).
≈ marks a conversion by molar mass, not a printed value. Blank lines part the entries; values can stand above or below the compound they belong to. Calls of active or inactive are those of the source. No cut-off for these calls is given here.

What was measured:
Enterococcus faecalis = experiment: Antibacterial activity against Enterococcus faecalis ATCC 29212 after 16 hrs by broth microdilution method; type: functional; details: ATCC 29212, 16 h
Summary of the method: (§1)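 Broth microdilution MIC with the inoculum standardized to about 5 × 10^5 CFU/mL. Plates were incubated 16 h at 37 °C. MIC was taken as the lowest concentration with no visible bacterial growth. Each experiment was run three times.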

BEAS-2B = experiment: Cytotoxicity against human BEAS2B cells assessed as reduction in cell viability at 0.064 to 40 uM after 48 hrs by MTS assay; type: cell-based
Summary of the method: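 BEAS-2B cells grown in RPMI-1640 or DMEM with 10% FBS at 37 °C under 5% CO2. Seeded at 1 × 10^5 cells/mL and left to adhere 12 h. Exposed to compound at various concentrations in triplicate for 48 h, with cisplatin and paclitaxel as positive controls. MTS was added for 4 h, then cells were lysed in SDS/DMF and OD read at 490 nm. IC50 by Reed–Muench.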

Klebsiella pneumoniae = experiment: Antibacterial activity against Klebsiella pneumoniae ATCC 700603 after 16 hrs by broth microdilution method; type: functional; details: Klebsiella pneumoniae, 700603, 16 h; summary of the method: as §1
Escherichia coli [1] = experiment: Bacteriostatic activity against ESBL-producing Escherichia coli ATCC 35218 after 2 to 24 hrs by time kill assay; type: functional, organism-based
Summary of the method: (§2)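 Overnight MHB culture was diluted into fresh MHB at 5 × 10^5 CFU/mL. Tubes got varied compound concentrations, with untreated inoculated medium as control, and were shaken at 37 °C. At 2, 4, 6, 8, 12 and 24 h, samples were serially diluted, plated on tryptic soy agar and incubated overnight at 37 °C, then colonies were counted. Done at least three times, mean/SD.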

Pseudomonas aeruginosa = experiment: Antibacterial activity against Pseudomonas aeruginosa ATCC 15442 after 16 hrs by broth microdilution method; type: functional; details: ATCC 15442, 16 h; summary of the method: as §1
Escherichia coli [2] = experiment: Antibacterial activity against ESBL-producing Escherichia coli ATCC 35218 after 16 hrs by broth microdilution method; type: functional; details: ATCC 35218, 16 h; summary of the method: as §1
Staphylococcus aureus = experiment: Antibacterial activity against methicillin-resistant Staphylococcus aureus ATCC 43300 after 16 hrs by broth microdilution method; type: functional; details: ATCC 43300, 16 h
Escherichia coli [3] = experiment: Bactericidal activity against ESBL-producing Escherichia coli ATCC 35218 after 2 to 24 hrs by time kill assay; type: functional, organism-based; summary of the method: as §2

- MIC (Enterococcus faecalis): 16 µg/mL (≈ 49.5 µM)
SMILES: O=C(N[C@H](CO)[C@H](O)c1ccc([N+](=O)[O-])cc1)C(Cl)Cl [CHLORAMPHENICOL]

SMILES: C=C1[C@H]2C(=O)[C@@]3(C)C[C@]4(CC[C@H]5C(C)(C)C(=O)C=C[C@]5(C)[C@H]24)[C@@]12COC(=O)[C@@H]2[C@H]3O
- Activity (BEAS-2B): Non-Toxic
- MIC (Klebsiella pneumoniae): 32 µg/mL (≈ 78 µM)
- Activity (Escherichia coli [1]): Active
- MIC (Pseudomonas aeruginosa): 8 µg/mL (≈ 19.5 µM)
- MIC (Escherichia coli [2]): 2 µg/mL (≈ 4.87 µM)
- MIC (Enterococcus faecalis): 32 µg/mL (≈ 78 µM)
- MIC (Staphylococcus aureus): 32 µg/mL (≈ 78 µM)

SMILES: COc1cccc2c1CO[C@@H]2C[C@@H](O)[C@@H](O)[C@H]1O[C@@H]1C
- MIC (Klebsiella pneumoniae): > 128 µg/mL
- MIC (Pseudomonas aeruginosa): > 128 µg/mL
- MIC (Escherichia coli [2]): > 128 µg/mL
- MIC (Enterococcus faecalis): > 128 µg/mL
- MIC (Staphylococcus aureus): > 128 µg/mL

SMILES: C=C1[C@H]2C(=O)[C@]3(C)C=C4C(=O)OC[C@]14[C@@]1(CC[C@H]4C(C)(C)C(=O)C=C[C@]4(C)[C@H]21)C3
- MIC (Klebsiella pneumoniae): 64 µg/mL (≈ 163 µM)
- MIC (Pseudomonas aeruginosa): 32 µg/mL (≈ 81.5 µM)
- MIC (Escherichia coli [2]): 32 µg/mL (≈ 81.5 µM)
- MIC (Enterococcus faecalis): > 128 µg/mL
- MIC (Staphylococcus aureus): 64 µg/mL (≈ 163 µM)

SMILES: CC1(C)C(=O)C=C[C@@]2(C)[C@H]1CC[C@@]13C[C@@]4(C)C=C5C(=O)OC[C@]51[C@@]1(CO1)[C@@H](C4=O)[C@@H]23
- MIC (Klebsiella pneumoniae): > 128 µg/mL
- MIC (Pseudomonas aeruginosa): 64 µg/mL (≈ 157 µM)
- MIC (Escherichia coli [2]): 32 µg/mL (≈ 78.3 µM)
- MIC (Enterococcus faecalis): > 128 µg/mL
- MIC (Staphylococcus aureus): > 128 µg/mL

SMILES: COc1cccc(/C=C/[C@@H](O)[C@@H](O)[C@H]2O[C@@H]2C)c1CO
- MIC (Klebsiella pneumoniae): > 128 µg/mL
- MIC (Pseudomonas aeruginosa): 32 µg/mL (≈ 114 µM)
- MIC (Escherichia coli [2]): 32 µg/mL (≈ 114 µM)
- MIC (Enterococcus faecalis): > 128 µg/mL
- MIC (Staphylococcus aureus): 64 µg/mL (≈ 228 µM)

SMILES: CCC[C@H](O)[C@H](O)C[C@H]1OCc2cccc(OC)c21
- MIC (Klebsiella pneumoniae): > 128 µg/mL
- MIC (Pseudomonas aeruginosa): 32 µg/mL (≈ 120 µM)
- MIC (Escherichia coli [2]): 8 µg/mL (≈ 30 µM)
- MIC (Enterococcus faecalis): 32 µg/mL (≈ 120 µM)
- MIC (Staphylococcus aureus): > 128 µg/mL

- MIC (Klebsiella pneumoniae): 1 µg/mL (≈ 1.8 µM)
- MIC (Pseudomonas aeruginosa): 1 µg/mL (≈ 1.8 µM)
SMILES: CO/N=C(\C(=O)N[C@@H]1C(=O)N2C(C(=O)O)=C(CSc3nc(=O)c(O)nn3C)CS[C@H]12)c1csc(N)n1 [CEFTRIAXONE]

SMILES: C=C1[C@H]2C(=O)[C@]3(C)C=C4C(=O)OC[C@]14[C@@]1(CC[C@H]4C(C)(C)C(=O)C=C[C@]4(C)[C@]21O)C3
- MIC (Klebsiella pneumoniae): > 128 µg/mL
- MIC (Pseudomonas aeruginosa): > 128 µg/mL
- MIC (Escherichia coli [2]): 64 µg/mL (≈ 157 µM)
- MIC (Enterococcus faecalis): > 128 µg/mL
- MIC (Staphylococcus aureus): > 128 µg/mL

SMILES: NCC[C@H](O)C(=O)N[C@@H]1C[C@H](N)[C@@H](O[C@H]2O[C@H](CN)[C@@H](O)[C@H](O)[C@H]2O)[C@H](O)[C@H]1O[C@H]1O[C@H](CO)[C@@H](O)[C@H](N)[C@H]1O [AMIKACIN]
- MIC (Escherichia coli [2]): 2 µg/mL (≈ 3.42 µM)

SMILES: CCC[C@H](O)[C@H](O)C[C@H]1OCc2c(OC)cccc21
- Activity (BEAS-2B): Non-Toxic
- MIC (Klebsiella pneumoniae): 16 µg/mL (≈ 60.1 µM)
- Activity (Escherichia coli [3]): Active
- MIC (Pseudomonas aeruginosa): 4 µg/mL (≈ 15 µM)
- MIC (Escherichia coli [2]): 4 µg/mL (≈ 15 µM)
- MIC (Enterococcus faecalis): 32 µg/mL (≈ 120 µM)
- MIC (Staphylococcus aureus): 32 µg/mL (≈ 120 µM)
